Source: ChEMBL document CHEMBL1811843, “Analogue-based design, synthesis and molecular docking analysis of 2,3-diaryl quinazolinones as non-ulcerogenic anti-inflammatory agents” (Bioorg Med Chem, 2011)

Experiments:
Rattus norvegicus [1] = experiment: Antiinflammatory activity in rat assessed as inhibition of carrageenan-induced paw edema at 50 mg/kg, po measured after 270 min by Plethysmograph; type: functional; conditions: 4.5 h
Outline: (§1)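 Rats randomly grouped, six per group, housed at 25 °C with a 12 h light/dark cycle and acclimatized one week. Test compounds given orally at 50 mg/kg with CMC-Na as vehicle, and indomethacin 10 mg/kg as standard. Edema induced by 0.1 ml carrageenan solution injected into the hind paw. Paw volume measured by mercury-displacement plethysmograph before and 90, 180, 270 and 360 min after injection. % edema inhibition calculated from test and control paw volumes before and after carrageenan. Results given as mean ± SEM.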

Rattus norvegicus [2] = experiment: Antiinflammatory activity in rat assessed as inhibition of carrageenan-induced paw edema at 50 mg/kg, po measured after 90 min by Plethysmograph; type: functional; conditions: 1.5 h; outline: as §1
Rattus norvegicus [3] = experiment: Antiinflammatory activity in rat assessed as inhibition of carrageenan-induced paw edema at 50 mg/kg, po measured after 180 min by Plethysmograph; type: functional; conditions: 3 h; outline: as §1
Rattus norvegicus [4] = experiment: Antiinflammatory activity in rat assessed as inhibition of carrageenan-induced paw edema at 50 mg/kg, po measured after 360 min by Plethysmograph; type: functional; conditions: 6 h; outline: as §1
[5] = target: T1, Prostaglandin G/H synthase 1 (Ovis aries) (UniProt P05979); experiment: Inhibition of sheep COX-1 at 20 uM by cayman colorimetric assay
T1 sequence (whole entry): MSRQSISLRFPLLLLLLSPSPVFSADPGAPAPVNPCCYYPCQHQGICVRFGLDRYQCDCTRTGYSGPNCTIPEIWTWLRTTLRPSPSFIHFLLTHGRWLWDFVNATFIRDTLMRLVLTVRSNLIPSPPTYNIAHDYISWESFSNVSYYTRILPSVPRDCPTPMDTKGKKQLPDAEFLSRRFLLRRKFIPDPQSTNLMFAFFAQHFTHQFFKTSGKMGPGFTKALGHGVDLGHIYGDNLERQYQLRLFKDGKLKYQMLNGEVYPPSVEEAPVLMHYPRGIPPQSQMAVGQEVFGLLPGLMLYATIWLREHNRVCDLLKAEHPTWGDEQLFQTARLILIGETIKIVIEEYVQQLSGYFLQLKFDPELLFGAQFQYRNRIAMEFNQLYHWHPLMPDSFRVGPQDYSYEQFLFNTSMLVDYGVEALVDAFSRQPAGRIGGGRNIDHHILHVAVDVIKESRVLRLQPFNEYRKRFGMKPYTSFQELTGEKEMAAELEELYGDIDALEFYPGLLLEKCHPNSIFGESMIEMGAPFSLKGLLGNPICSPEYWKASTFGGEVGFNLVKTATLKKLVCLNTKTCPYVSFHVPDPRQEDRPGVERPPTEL
Outline: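 Ovine COX-1 activity measured with a commercial ovine COX-1/COX-2 inhibitor screening kit, with calculations done per the kit guidelines. Each value is the mean of two determinations.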

Ovis aries = organism: Ovis aries; experiment: Selectivity ratio of inhibition for sheep COX-1 to inhibition for sheep COX-2 at 20 uM
Rattus norvegicus [6] = organism: Rattus norvegicus; experiment: animal or person; conditions: po, 1.5 h, read-out: INH
Rattus norvegicus [7] = experiment: Toxicity in albino Wistar rat assessed as ulcerogenic activity measuring gastric ulcer lesion index at 50 mg/kg, po once daily for four consecutive days; type: organism-based, Stomach; design: dose 50 mg/kg, route oral; conditions: in vivo
Outline: (§2)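 Wistar albino rats (150–200 g, either sex, fasted) were randomized into groups of 10 and dosed orally once daily for four days alongside a vehicle control group. Rats were killed under deep ether anaesthesia and stomachs removed, opened along the greater curvature, and examined under a dissecting microscope for lesions or bleeding. Ulcer lesion index is given in cm.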

Rattus norvegicus [8] = organism: Rattus norvegicus; experiment: animal or person; conditions: po, 3 h, read-out: INH
Rattus norvegicus [9] = organism: Rattus norvegicus; experiment: animal or person; conditions: po, 6 h, read-out: INH
Rattus norvegicus [10] = organism: Rattus norvegicus; experiment: animal or person; conditions: po, 4.5 h, read-out: INH
Rattus norvegicus [11] = experiment: Toxicity in albino Wistar rat assessed as ulcerogenic activity measuring gastric ulcer lesion index at 10 mg/kg, po once daily for four consecutive days; type: organism-based, Stomach; design: dose 10 mg/kg, route oral; conditions: in vivo; outline: as §2
Rattus norvegicus [12] = experiment: Toxicity in albino Wistar rat assessed as ulcerogenic activity measuring gastric ulcer lesion index at 100 mg/kg, po once daily for four consecutive days; type: organism-based, Stomach; design: dose 100 mg/kg, route oral; conditions: in vivo; outline: as §2

inhibition [5]	Selectivity ratio (Ovis aries)	SMILES	inhibition in vivo at 50 mg/kg (Rattus norvegicus [1])	inhibition in vivo at 50 mg/kg (Rattus norvegicus [2])	inhibition in vivo at 50 mg/kg (Rattus norvegicus [3])	inhibition in vivo at 50 mg/kg (Rattus norvegicus [4])	inhibition in vivo at 10 mg/kg (Rattus norvegicus [6])	Activity (Rattus norvegicus [7])	inhibition in vivo at 10 mg/kg (Rattus norvegicus [8])	inhibition in vivo at 10 mg/kg (Rattus norvegicus [9])	inhibition in vivo at 10 mg/kg (Rattus norvegicus [10])	Activity (Rattus norvegicus [11])	Activity (Rattus norvegicus [12])
–	–	CSc1ccc(-n2c(-c3ccccc3)nc3ccc(Br)cc3c2=O)cc1	35%	30%	33%	39%	–	–	–	–	–	–	–
–	–	COc1ccc(-c2nc3cc(F)ccc3c(=O)n2-c2ccc(SC)cc2)cc1	37%	31%	34%	40%	–	–	–	–	–	–	–
15%	0.238	CS(=O)(=O)c1ccc(-n2c(-c3ccccc3)nc3cc(F)ccc3c2=O)cc1	39%	30%	34%	41%	–	–	–	–	–	–	–
7%	0.106	COc1ccc(-c2nc3ccc(Br)cc3c(=O)n2-c2ccc(S(C)(=O)=O)cc2)cc1	49%	39%	41%	54%	–	–	–	–	–	–	–
–	–	CSc1ccc(-n2c(-c3ccccc3)nc3cc(Cl)ccc3c2=O)cc1	34%	31%	32%	39%	–	–	–	–	–	–	–
–	–	COc1ccc(-c2nc3ccc(Br)cc3c(=O)n2-c2ccc(SC)cc2)cc1	39%	32%	35%	42%	–	–	–	–	–	–	–
29%	0.453	COc1ccc(-c2nc3cc(F)ccc3c(=O)n2-c2ccc(S(C)(=O)=O)cc2)cc1	36%	31%	34%	39%	–	–	–	–	–	–	–
24%	0.471	COc1ccc(-c2nc3ccccc3c(=O)n2-c2ccc(S(C)(=O)=O)cc2)cc1	42%	35%	38%	46%	–	–	–	–	–	–	–
13%	0.31	CS(=O)(=O)c1ccc(-n2c(-c3ccccc3)nc3ccccc3c2=O)cc1	36%	30%	33%	39%	–	–	–	–	–	–	–
–	–	COc1ccc2c(c1)c(CC(=O)O)c(C)n2C(=O)c1ccc(Cl)cc1 [INDOMETHACIN]	–	–	–	–	41%	11.48 cm	58%	13%	49%	1.42 cm	–
–	–	CSc1ccc(-n2c(-c3ccccc3)nc3cc(F)ccc3c2=O)cc1	39%	29%	36%	40%	–	–	–	–	–	–	–
–	–	COc1ccc(-c2nc3cc(Cl)ccc3c(=O)n2-c2ccc(SC)cc2)cc1	43%	36%	38%	47%	–	–	–	–	–	–	–
12%	0.167	COc1ccc(-c2nc3cc(Cl)ccc3c(=O)n2-c2ccc(S(C)(=O)=O)cc2)cc1	41%	37%	38%	43%	–	–	–	–	–	–	–
0%	–	CS(=O)(=O)c1ccc(-n2c(-c3ccccc3)nc3cc(Cl)ccc3c2=O)cc1	42%	32%	37%	45%	–	–	–	–	–	–	0 cm
4%	0.04	CS(=O)(=O)c1ccc(-n2c(-c3ccccc3)nc3ccc(Br)cc3c2=O)cc1	44%	38%	40%	49%	–	–	–	–	–	–	0 cm

SMILES	inhibition [5]	Selectivity ratio (Ovis aries)	inhibition in vivo at 50 mg/kg (Rattus norvegicus [1])	inhibition in vivo at 50 mg/kg (Rattus norvegicus [2])	inhibition in vivo at 50 mg/kg (Rattus norvegicus [3])	inhibition in vivo at 50 mg/kg (Rattus norvegicus [4])	inhibition in vivo at 10 mg/kg (Rattus norvegicus [6])	Activity (Rattus norvegicus [7])	inhibition in vivo at 10 mg/kg (Rattus norvegicus [8])	inhibition in vivo at 10 mg/kg (Rattus norvegicus [9])	inhibition in vivo at 10 mg/kg (Rattus norvegicus [10])	Activity (Rattus norvegicus [11])	Activity (Rattus norvegicus [12])
CSc1ccc(-n2c(-c3ccccc3)nc3ccccc3c2=O)cc1	12%	0.3	34%	29%	32%	38%	–	–	–	–	–	–	–
COc1ccc(-c2nc3ccccc3c(=O)n2-c2ccc(SC)cc2)cc1	30%	0.536	38%	30%	34%	40%	–	–	–	–	–	–	–
